Data published in ChEMBL document CHEMBL1136049, “Synthesis of syn- and anti-1-amino-3-[18F]fluoromethyl-cyclobutane-1-carboxylic acid (FMACBC), potential PET ligands for tumor detection” (J Med Chem, 2002).

Key:
Rattus norvegicus [1] = organism: Rattus norvegicus; assay: Radioactivity distribution in bone of normal fischer rat after injection of syn-[18F]-FMACBC after 5 min.; assay type: ADME, organism-based, Bone element; conditions: in vivo
Outline: (§1)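 Male Fischer 344 rats (200–250 g), normal, fed ad libitum, given ~85 μCi of 18F tracer in 0.3 mL sterile water IV through a tail vein catheter. Anesthesia was ketamine:xylazine IM. Groups of four were killed at 5, 30, 60 and 120 min. Tissues were weighed and gamma-counted against dose standards, decay-corrected, and expressed as mean % injected dose per gram.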

Rattus norvegicus [2] = organism: Rattus norvegicus; assay: Radioactivity distribution in tumor of tumor-bearing fischer rat after injection of syn-[18F]-FMACBC after 5 min; assay type: ADME, organism-based; conditions: in vivo
Outline: (§2)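 Male Fischer 344 rats with intracranial 9L gliosarcoma (4 × 10^4 cells stereotaxically implanted; used 17–19 days after implantation). About 35 μCi tracer in 0.3 mL sterile water was given by tail vein to awake, restrained rats. Rats were killed at 5, 60 or 120 min. Tissues, tumor and contralateral brain were weighed and gamma counted, decay-corrected, and expressed as %ID/g; n = 3–5 per time point.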

Rattus norvegicus [3] = organism: Rattus norvegicus; assay: Radioactivity distribution in heart of normal fischer rat after injection of anti-[18F]FMACBC after 30 min.; assay type: ADME, organism-based; conditions: in vivo, 0.5 h; outline: as §1
Rattus norvegicus [4] = organism: Rattus norvegicus; assay: Radioactivity distribution in spleen of normal fischer rat after injection of anti-[18F]FMACBC after 5 min.; assay type: ADME, organism-based; conditions: in vivo
Outline: (§3)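 Normal male Fischer 344 rats (200–250 g) were anesthetised with ketamine:xylazine i.m. and given about 85 μCi tracer in 0.3 mL sterile water via a tail vein catheter. Groups of four were killed at 5, 30, 60 and 120 min. Selected tissues were weighed and gamma counted with dose standards, decay-corrected, and expressed as mean %ID/g.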

Rattus norvegicus [5] = organism: Rattus norvegicus; assay: Radioactivity distribution in testis of tumor-bearing fischer rat after injection of anti-[18F]FMACBC after 60 min; assay type: ADME, organism-based; conditions: in vivo, 1 h; outline: as §2
Rattus norvegicus [6] = organism: Rattus norvegicus; assay: Radioactivity distribution in brain of normal fischer rat after injection of anti-[18F]FMACBC after 60 min.; assay type: ADME, organism-based; conditions: in vivo, 1 h; outline: as §1
Rattus norvegicus [7] = organism: Rattus norvegicus; assay: Radioactivity distribution in muscle of normal fischer rat after injection of syn-[18F]-FMACBC after 30 min.; assay type: ADME, organism-based, Muscle tissue; conditions: in vivo, 0.5 h; outline: as §3
Rattus norvegicus [8] = organism: Rattus norvegicus; assay: Radioactivity distribution in blood of tumor-bearing fischer rat after injection of anti-[18F]FMACBC after 5 min; assay type: ADME, organism-based; conditions: in vivo
Outline: (§4)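 Male Fischer 344 rats carrying intracranial rat 9L gliosarcoma, made by stereotaxic injection of 4 × 10^4 cells 17–19 days before. Awake restrained rats received ~35 μCi of 18F tracer in 0.3 mL sterile water IV by tail vein and were killed at 5, 60 or 120 min, n = 3–5. Tissues were weighed, gamma-counted, decay-corrected and expressed as % injected dose per gram.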

Rattus norvegicus [9] = organism: Rattus norvegicus; assay: Radioactivity distribution in blood of normal fischer rat after injection of anti-[18F]FMACBC after 60 min.; assay type: ADME, organism-based; conditions: in vivo, 1 h; outline: as §1
Rattus norvegicus [10] = organism: Rattus norvegicus; assay: Radioactivity distribution in testis of tumor-bearing fischer rat after injection of anti-[18F]FMACBC after 5 min; assay type: ADME, organism-based; conditions: in vivo; outline: as §2
Rattus norvegicus [11] = organism: Rattus norvegicus; assay: Radioactivity distribution in lung of tumor-bearing fischer rat after injection of anti-[18F]FMACBC after 5 min; assay type: ADME, organism-based; conditions: in vivo; outline: as §2
Rattus norvegicus [12] = organism: Rattus norvegicus; assay: Radioactivity distribution in heart of tumor-bearing fischer rat after injection of syn-[18F]-FMACBC after 120 min; assay type: ADME, organism-based; conditions: in vivo, 2 h; outline: as §4
Rattus norvegicus [13] = organism: Rattus norvegicus; assay: Radioactivity distribution in pancreas of normal fischer rat after injection of anti-[18F]FMACBC after 120 min.; assay type: ADME, organism-based; conditions: in vivo, 2 h; outline: as §3
Rattus norvegicus [14] = organism: Rattus norvegicus; assay: Radioactivity distribution in heart of tumor-bearing fischer rat after injection of anti-[18F]FMACBC after 60 min; assay type: ADME, organism-based; conditions: in vivo, 1 h; outline: as §4
Rattus norvegicus [15] = organism: Rattus norvegicus; assay: Radioactivity distribution in heart of normal fischer rat after injection of syn-[18F]-FMACBC after 60 min.; assay type: ADME, organism-based; conditions: in vivo, 1 h; outline: as §1
Rattus norvegicus [16] = organism: Rattus norvegicus; assay: Radioactivity distribution in liver of normal fischer rat after injection of anti-[18F]FMACBC after 120 min.; assay type: ADME, organism-based; conditions: in vivo, 2 h; outline: as §1
Rattus norvegicus [17] = organism: Rattus norvegicus; assay: Radioactivity distribution in muscle of tumor-bearing fischer rat after injection of anti-[18F]FMACBC after 5 min; assay type: ADME, organism-based, Muscle tissue; conditions: in vivo; outline: as §2
Rattus norvegicus [18] = organism: Rattus norvegicus; assay: Radioactivity distribution in testis of tumor-bearing fischer rat after injection of syn-[18F]-FMACBC after 5 min; assay type: ADME, organism-based; conditions: in vivo; outline: as §2

N[C@]1(C(=O)O)C[C@@H](CF)C1
ID/g (Rattus norvegicus [1]): 0.7% | ID/g (Rattus norvegicus [2]): 1.16% | ID/g (Rattus norvegicus [3]): 0.68% | ID/g (Rattus norvegicus [4]): 1.03% | ID/g (Rattus norvegicus [5]): 0.26% | ID/g (Rattus norvegicus [6]): 0.25% | ID/g (Rattus norvegicus [7]): 0.58% | ID/g (Rattus norvegicus [8]): 0.51% | ID/g (Rattus norvegicus [9]): 0.33% | ID/g (Rattus norvegicus [10]): 0.23% | ID/g (Rattus norvegicus [11]): 0.55% | ID/g (Rattus norvegicus [12]): 0.33% | ID/g (Rattus norvegicus [13]): 4.09% | ID/g (Rattus norvegicus [14]): 0.63% | ID/g (Rattus norvegicus [15]): 0.64% | ID/g (Rattus norvegicus [16]): 0.48% | ID/g (Rattus norvegicus [17]): 0.57% | ID/g (Rattus norvegicus [18]): 0.19%
